# APP 5'UTR act: activators of APP 5'UTR luciferase reporter, primary screen, SH-SY5Y cells; actives 1% (n = 190,000); AID 1276, 2008; activation, % at 2 µM; SH-SY5Y APP 5'UTR luciferase reporter, luminescence; zero percent = DMSO vehicle wells;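 active means activation above a set limit, based on mean plus 3 SD of controls, cut at about 140% in these data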
# NF-kB expr up: activators of NF-kB expression in neurons, primary screen, cell-based, HTS | human neuronal cells, NF-kB reporter expression; hits give high values | fold change at 12.5 µM | actives 1.6% (n = 190,000) | AID 1239, 2008; in the data active means fold change above about 3.3
# STAT3 act-1: IL-6 driven STAT3 reporter potentiators, primary screen, U3A cells, luciferase, luminescence, MLSCN library; activation (% of control), % at 5.6 µM; AID 871, 2007; IL-6 STAT3-luciferase reporter; 100% = signal with IL-6 EC80 alone; actives 0.91% (n = 190,000);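 active means activation above the screen-wide mean of compound activation plus 3 SD, cut at about 130% in these data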;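 further: 0% = background luminescence of wells with medium and substrate only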
#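 Test system: STAT3-luciferase reporter U3A cells; Detection: reporter luminescence signal; Times: 1 h compound pre-exposure, 6 h IL-6 stimulation, 37 °C; Benchmarks: IL-6-only high control; Also added: IL-6 stimulus at 33 ng/mL final.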
# STAT3 inh: IL-6 driven STAT3 reporter inhibitors, primary screen, U3A cells, luciferase, luminescence, MLSCN library. IL-6 STAT3-luciferase reporter; host cell line lacks STAT1. inhibition, % at 5.5 µM. actives 0.89% (n = 190,000). AID 862, 2007;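 active means inhibition above the mean inhibition across all screened compounds plus 3 SD, cut at about 44% in these data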;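 further: 0% = DMSO only wells and 100% = 100 µM nifuroxazide control wells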
# STAT1 blocker: STAT1 signaling inhibitors, primary screen, cell-based, HTS, luciferase reporter. NIH 3T3 STAT1-luciferase reporter, IFN-gamma, luminescence. inhibition, % at 5.5 µM. actives 0.35% (n = 200,000). AID 920, 2007;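 active means inhibition above a set limit, the mean inhibition across all tested compounds plus 3 SD, cut at about 34% in these data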;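 further: 0% = IFN-gamma with DMSO and 100% = IFN-gamma with 300 µM nifuroxazide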
# STAT1 act-1: STAT1 signaling activators, primary screen, cell-based, HTS, luciferase reporter; activation (% of control), % at 5.5 µM; actives 2.6% (n = 200,000); NIH 3T3 STAT1-luciferase reporter, IFN-gamma, luminescence; 100% = IFN-gamma alone, no compound; AID 932, 2007;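 active means activation above the screen-wide mean activation plus 3 SD, cut at about 130% in these data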;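 further: raw ratio to IFN-gamma control signal so 100% means no change and 0% no light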
# STAT3 act-2: STAT3 reporter potentiators, retest of hits, confirmation, U3A cells, luciferase, luminescence; shares compounds with STAT3 act-1; IL-6 potentiation; U3A cells lack STAT1; 100 means same as IL-6 alone; potentiation (% of control), % at 5.7 µM; actives 64% (n = 1,200);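 active means percent activation of the STAT3 luciferase reporter above a set limit taken from the earlier primary screen, cut at about 130% in these data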;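 further: 0% = background signal of medium plus substrate and 100% = median of IL-6 with DMSO wells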
# NFkB act 2: NF-kB reporter activators in human cells, counter-screen for STAT3 activator project. shares compounds with STAT3 act-1. activation (% of control), % at 5.7 µM. AID 1309, 2008. NF-kappaB reporter activation. actives 11% (n = 1,200); in the data active means activation above about 120%;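 further: reporter induced by TNF-alpha stimulation; 100% = median of stimulated DMSO wells and 0% = no signal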
# STAT1 act-2: STAT1 reporter activators, IFN-gamma induced, counter-screen for STAT3 activator project, cell-based, NIH 3T3, luciferase luminescence | shares compounds with STAT3 act-1 | NIH 3T3 STAT1-luciferase reporter | activation (% of control), % at 5.7 µM | actives 13% (n = 1,200) | AID 1318, 2008;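 active means activation above the solvent-only control well mean plus 3 SD, set per screening run, cut at about 120% in these data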;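 further: 100% = IFN-gamma with DMSO median signal so 100% means no change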
# Active calls of the source: *; / = no result given. A selection: hits, their analogues and other compounds. The true share with any hit is near 4.9%.
SMILES,APP 5'UTR act,NF-kB expr up,STAT3 act-1,STAT3 inh,STAT1 blocker,STAT1 act-1,STAT3 act-2,NFkB act 2,STAT1 act-2
C=CCN(c1ccccc1)S(=O)(=O)c1ccc(Cl)c(C(=O)OCC(=O)c2[nH]c(C)c(C(C)=O)c2C)c1,-3,0.99,109,-11,3,97,/,/,/
Cc1cc(-n2c(C)cc(C(=O)CN3C(=O)NC4(CCCCC4C)C3=O)c2C)no1 (stereo not drawn),-41,0.69,100,8,-2,102,/,/,/
Cc1cccc(NS(=O)(=O)c2cccs2)n1,21,0.98,100,4,7,93,/,/,/
Nn1c(=O)[nH]c2c([nH]c3ccccc32)c1=O,2,1,147*,-45,18,83,152*,102,90
CCC(CC)c1nnc(NC(=O)Cc2ccccc2[N+](=O)[O-])s1,0,1.1,120,-19,-4,100,/,/,/
COC(=O)c1c(NC(=O)CN2CCN(c3ccccc3OC)CC2)c2cc(C)ccc2n1C,-2,0.98,143*,-42,-2,102,135*,107,100
CN(/N=C/c1ccncc1)C1=NS(=O)(=O)c2ccccc21,-8,1.2,106,-2,-10,109,/,/,/
CCCn1c(NC(=O)c2ccccc2)nc2ccccc21,-5,0.99,137*,-33,-3,102,113,106,100
Cc1ccc(C)c(C(=O)O/N=C(\N)c2ccc(Br)cc2)c1,10,1.9,155*,-61,8,92,150*,108,102
O=C(NCCOc1ccccc1)c1ccccc1NC(=O)C1CCCO1 (stereo not drawn),132,2.8,140*,-40,-9,107,138*,120,131*
COc1ccc(-n2cccc2/C=C2/NC(=O)N(c3cccc(Cl)c3)C2=O)cc1,23,0.86,106,-3,-13,111,/,/,/
CC(=O)Nc1ccc(S(=O)(=O)NNC(=O)c2cc3c4ccccc4n(C)c3s2)cc1,0,1.2,139*,-37,4,96,142*,106,111
N/C(=N\OC(=O)c1cccc(Br)c1)c1ccccc1,-4,5.3*,158*,-72,-30,127,152*,131*,151*
Cc1ccc(C)c(/C(O)=C2/C(=O)C(=O)N(CCN3CCOCC3)C2c2ccc(C)o2)c1 (stereo not drawn),6,0.9,136*,-37,12,89,129,107,102
Fc1ccc(/C=C\c2nccc3c2[nH]c2ccccc23)cc1,12,1,138*,-46,-21,117,148*,111,99
COC(=O)c1[nH]c(C)c(/C(O)=C2\C(=O)C(=O)N(CCN3CCOCC3)C2c2cccnc2)c1C (stereo not drawn),20,0.95,138*,-42,-3,103,92,107,97
Cc1ccc(/C=C/c2nnc(-c3cccc(C)c3)o2)cc1,19,1.4,99,6,-6,106,/,/,/
CCOC(=O)Cc1csc(NC(=O)c2c(-c3ccccc3)noc2C)n1,0,1.1,97,4,1,99,/,/,/
Cc1c(NC(=O)/C=C/c2ccc(S(=O)(=O)N3CCOCC3)cc2)c(=O)n(-c2ccccc2)n1C,24,1,99,3,1,98,/,/,/
Cc1cc(C)nc(SC2CCCCC2O)n1 (stereo not drawn),20,1.1,136*,-41,5,97,112,97,99
Cc1ccc(-n2c(N)c(-c3nc4ccccc4n3C)sc2=S)cc1,17,1.4,183*,-94,-2,102,176*,109,117
COc1ccc(/C=C/C(=O)C23CC4CC(CC(C4)C2)C3)cc1CN1CCOCC1,12,1.3,106,-5,5,95,/,/,/
